The source made the active and inactive calls. The rule behind the calls is not given here.
What was measured:
Format in all cases: functional
Rattus norvegicus [1] = experiment: Antihyperlipidemic activity in high-cholesterol diet fed Wistar albino rat model assessed as ratio of LDL level to HDL level at 20 mg/kg, po
How it was run: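 The ratio was calculated from group mean LDL and mean HDL. It used the HCD rat model (2% cholesterol, 1% cholic acid, 14 days), oral dosing at 20 mg/kg in 0.5% CMC on days 8–14, and n=6. Serum was taken from tail blood after a 12 h fast. HDL was measured by kit and LDL was derived by Friedewald's formula.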

Rattus norvegicus [2] = experiment: Antihyperlipidemic activity in high-cholesterol diet fed Wistar albino rat model assessed as reduction in serum total cholesterol level at 20 mg/kg, po
How it was run: (§1)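 Adult male rats given high cholesterol diet (2% cholesterol, 1% cholic acid) for 14 days, dosed orally at 20 mg/kg in 0.5% CMC on days 8–14. Normal-chow and HCD vehicle controls were included, n=6 per group. After a 12 h fast on day 14, tail blood was taken under mild ether anesthesia. Serum TC, TG and HDL were measured by kit spectrophotometry, and LDL was calculated by Friedewald's formula. Values are percent change versus the HCD control.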

Rattus norvegicus [3] = experiment: Antihyperlipidemic activity in high-cholesterol diet fed Wistar albino rat model assessed as increase in serum HDL level at 20 mg/kg, po; how it was run: as §1
Rattus norvegicus [4] = experiment: Antihyperlipidemic activity in high-cholesterol diet fed Wistar albino rat model assessed as reduction in serum LDL level at 20 mg/kg, po; parameters: scale not given: the % may be the effect or the level left; how it was run: as §1
Rattus norvegicus [5] = experiment: Antihyperlipidemic activity in high-cholesterol diet fed Wistar albino rat model assessed as reduction in serum triglyceride level at 20 mg/kg, po; parameters: scale not given: the % may be the effect or the level left; how it was run: as §1

CC(Oc1ccc2ccccc2c1)C(=O)NNC(=S)Nc1ccccc1 (centres undefined)
Ratio (Rattus norvegicus [1]): 5.7
Activity (Rattus norvegicus [2]): inactive
Activity (Rattus norvegicus [3]): Active

C=CCNC(=S)NNC(=O)C(C)Oc1ccc2ccccc2c1 (centres undefined)
Ratio (Rattus norvegicus [1]): 8.16
Activity (Rattus norvegicus [2]): inactive
Activity (Rattus norvegicus [3]): Active

CCSc1nnc(C(C)Oc2ccc3ccccc3c2)n1-c1ccccc1 (centres undefined)
Ratio (Rattus norvegicus [1]): 3.4
Activity (Rattus norvegicus [4]): 19.15%
Activity (Rattus norvegicus [2]): 19.44%
Activity (Rattus norvegicus [3]): 51.21%
Activity (Rattus norvegicus [5]): 19.07%

CCSc1nnc(C(C)Oc2ccc3ccccc3c2)n1CC (centres undefined)
Ratio (Rattus norvegicus [1]): 4.5
Activity (Rattus norvegicus [4]): Active
Activity (Rattus norvegicus [2]): inactive
Activity (Rattus norvegicus [3]): Active
Activity (Rattus norvegicus [5]): inactive

CC(Oc1ccc2ccccc2c1)C(=O)N/N=C/c1ccc([N+](=O)[O-])cc1 (centres undefined)
Ratio (Rattus norvegicus [1]): 4.74
Activity (Rattus norvegicus [2]): inactive
Activity (Rattus norvegicus [3]): Active
Activity (Rattus norvegicus [5]): inactive

COc1ccc(NC(=O)C(C)Oc2ccc3ccccc3c2)cc1 (centres undefined)
Ratio (Rattus norvegicus [1]): 5.19
Activity (Rattus norvegicus [2]): inactive
Activity (Rattus norvegicus [3]): Active

CC(Oc1ccc2ccccc2c1)c1n[nH]c(=S)n1-c1ccccc1 (centres undefined)
Ratio (Rattus norvegicus [1]): 3.75
Activity (Rattus norvegicus [4]): Active
Activity (Rattus norvegicus [2]): inactive
Activity (Rattus norvegicus [3]): 47.78%
Activity (Rattus norvegicus [5]): inactive

CC1=NN(C(=O)C(C)Oc2ccc3ccccc3c2)C(=O)C1 (centres undefined)
Ratio (Rattus norvegicus [1]): 4.54
Activity (Rattus norvegicus [4]): 21.74%
Activity (Rattus norvegicus [2]): 15.89%
Activity (Rattus norvegicus [3]): Active

CC(Oc1ccc2ccccc2c1)c1n[nH]c(=S)o1 (centres undefined)
Ratio (Rattus norvegicus [1]): 3.29
Activity (Rattus norvegicus [4]): 19.58%
Activity (Rattus norvegicus [2]): 16.18%
Activity (Rattus norvegicus [3]): 55.42%
Activity (Rattus norvegicus [5]): 26.78%

CC(Oc1ccc2ccccc2c1)C(=O)N1N=C(c2ccccc2)CC1(O)c1ccccc1 (centres undefined)
Ratio (Rattus norvegicus [1]): 3.99
Activity (Rattus norvegicus [2]): inactive
Activity (Rattus norvegicus [3]): 49.73%
Activity (Rattus norvegicus [5]): inactive

CCNC(=S)NNC(=O)C(C)Oc1ccc2ccccc2c1 (centres undefined)
Ratio (Rattus norvegicus [1]): 6.71
Activity (Rattus norvegicus [2]): inactive
Activity (Rattus norvegicus [3]): Active

CCn1c(C(C)Oc2ccc3ccccc3c2)n[nH]c1=S (centres undefined)
Ratio (Rattus norvegicus [1]): 3.61
Activity (Rattus norvegicus [4]): Active
Activity (Rattus norvegicus [2]): inactive
Activity (Rattus norvegicus [3]): 48.25%
Activity (Rattus norvegicus [5]): 20.88%

Cc1ccc(C)c(OCCCC(C)(C)C(=O)O)c1 [GEMFIBROZIL]
Ratio (Rattus norvegicus [1]): 4.81
Activity (Rattus norvegicus [2]): 4.68%
Activity (Rattus norvegicus [3]): 25.18%
Activity (Rattus norvegicus [5]): 22.23%

CC(C)=NNC(=O)C(C)Oc1ccc2ccccc2c1 (centres undefined)
Ratio (Rattus norvegicus [1]): 6.1
Activity (Rattus norvegicus [2]): inactive
Activity (Rattus norvegicus [3]): Active

CC(Oc1ccc2ccccc2c1)C(=O)O (centres undefined)
Activity (Rattus norvegicus [4]): Active
Activity (Rattus norvegicus [3]): Active

COc1ccc(/C=N/NC(=O)C(C)Oc2ccc3ccccc3c2)cc1 (centres undefined)
Ratio (Rattus norvegicus [1]): 5.4
Activity (Rattus norvegicus [2]): inactive
Activity (Rattus norvegicus [3]): Active

C/C(=N\NC(=O)C(C)Oc1ccc2ccccc2c1)c1ccc(Br)cc1 (centres undefined)
Ratio (Rattus norvegicus [1]): 6.04
Activity (Rattus norvegicus [2]): inactive
Activity (Rattus norvegicus [3]): Active
